From PubChem
An excerpt weighted towards active compounds, which were near 1.5% of everything screened.
M4 PAM: potentiates acetylcholine response at human M4 receptor. P08173. CHO-K1 hM4/Gqi5, Fluo-8 calcium fluorescence, ACh EC20; 0% = ACh EC20, 100% = maximal ACh. activation, % at 3 µM. hit rate 0.4% among 360,000. AID 624126;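 active means activation above its plate's cutoff, the mean activation of sample wells plus 3 SD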
Target sequence (P08173 whole entry, looked up): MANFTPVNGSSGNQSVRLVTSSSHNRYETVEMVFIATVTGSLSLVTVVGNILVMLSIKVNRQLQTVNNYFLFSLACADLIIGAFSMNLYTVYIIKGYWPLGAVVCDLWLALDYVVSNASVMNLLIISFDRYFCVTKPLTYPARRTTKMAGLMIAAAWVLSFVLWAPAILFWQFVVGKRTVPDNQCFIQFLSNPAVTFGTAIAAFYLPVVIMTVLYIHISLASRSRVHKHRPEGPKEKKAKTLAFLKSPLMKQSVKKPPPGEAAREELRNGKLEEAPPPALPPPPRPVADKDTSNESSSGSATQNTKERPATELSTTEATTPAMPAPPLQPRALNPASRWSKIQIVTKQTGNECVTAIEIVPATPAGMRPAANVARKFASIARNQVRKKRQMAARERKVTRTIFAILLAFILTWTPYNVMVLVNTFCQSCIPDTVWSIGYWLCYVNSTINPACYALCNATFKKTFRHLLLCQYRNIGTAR
CHRM4 antagonist: CHRM4 antagonism in calcium assay; P08173; CHO-hM4 cells, ACh EC80, Fluo-8 calcium fluorescence; inhibition, % at 3 µM; hit rate 0.73% among 360,000;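 active means inhibition above its plate's cutoff, the mean inhibition of sample wells plus 3 SD, cut at about 27% in these data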
OXTR agonist: activates the human oxytocin receptor; P30559; CHO-OTR cells, Fluo-8 calcium fluorescence; normalized: DMSO 0%, oxytocin 100%; activation, % at 3 µM; hit rate 0.32% among 320,000;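 active means activation above the mean of all tested compounds plus 3 SD, cutoff set per screening run, cut at about 20% in these data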;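 further: peak over basal fluorescence ratio from a 100 s FLIPR kinetic read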
V1R ag counter: V1a receptor agonism, counter-screen for OXTR agonists; P37288; CHO-V1R cells, Fluo-8 calcium fluorescence, agonist mode; 0% DMSO, 100% 3 nM vasopressin; activation, % at 3 µM; hit rate 0.25% among 320,000; AID 2797;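 active means activation above the mean activation of all tested compounds plus 3 SD, per screening run, cut at about 20% in these data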;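 further: signal is peak over basal fluorescence ratio across a 100 second FLIPR read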
CHRM4 agonist: CHRM4 agonism in calcium assay; activation, % at 3 µM; hit rate 0.14% among 360,000; CHO-K1 hM4/Gqi5, Fluo-8 calcium fluorescence; vehicle 0%, full acetylcholine response 100%; P08173;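 active means activation above the run mean over all test wells plus 3 SD, cut at about 32% in these data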;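 further: peak over basal fluorescence ratio per well then scaled between controls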
OXTR potentiate: potentiates the human oxytocin receptor response; AID 2445; activation, % at 3 µM; hit rate 0.061% among 320,000; P30559; CHO-OTR cells, Fluo-8 calcium fluorescence, potentiator mode; 0% = oxytocin EC15, 100% = EC100;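 active means activation above that plate's cutoff, the mean activation of tested compounds plus 3 SD, cut at about 6.6% in these data, passing the limit was not always enough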
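Dosing: Single dose, 3.0 µM nominal final compound concentration | Material: Human OTR in CHO cells | Technique: Kinetic Fluo-8 calcium fluorescence | Benchmarks: EC15 oxytocin alone as 0%, 75 nM oxytocin as 100% | Probe or stimulus: Oxytocin at about EC15, sub-maximal agonist stimulus | Incubation: Compound 6 min at room temperature before oxytocin, 100 s read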
A number is an active result.

What do the screens show for `CC1=NN(C(=O)COc2ccc(C)c(C)c2)C(O)(c2ccc(Cl)cc2)C1` (stereo unspecified)?
M4 PAM: 21.8; CHRM4 antagonist: inactive; OXTR agonist: inactive; V1R ag counter: inactive; CHRM4 agonist: inactive; OXTR potentiate: inactive

What do the screens show for `C#CCOCCOCCOCCNc1nc(N2CCN(C(=O)CCCCCCCCCCNC(=O)[C@H](CCCCN)n3cc(C[C@@H](C)CC)nn3)CC2)nc(N2CCN(C(=O)CCCCCCCCCCNC(=O)[C@@H]([C@H](C)O)n3cc(C)nn3)CC2)n1`?
M4 PAM: inactive; CHRM4 antagonist: inactive; OXTR agonist: inactive; V1R ag counter: inactive; CHRM4 agonist: inactive; OXTR potentiate: inactive

Results for C#CCOCCOCCOCCNc1nc(N2CCN(C(=O)CCCCCCCCCCNC(=O)Cn3cc(C[C@@H](C)O)nn3)CC2)nc(N2CCN(C(=O)CCCCCCCCCCNC(=O)[C@@H]([C@H](C)CC)n3cc(CCCCCN)nn3)CC2)n1 ?
M4 PAM: inactive; CHRM4 antagonist: inactive; OXTR agonist: inactive; V1R ag counter: inactive; CHRM4 agonist: inactive; OXTR potentiate: inactive

How did CCc1ccc(-c2nc(CS(=O)CC(=O)NC3CCCCCC3)c(C)o2)cc1 (stereo unspecified) do in these assays?
M4 PAM: inactive; CHRM4 antagonist: inactive; OXTR agonist: inactive; V1R ag counter: inactive; CHRM4 agonist: inactive; OXTR potentiate: inactive

Results for CC(C)C(=O)NC(=S)Nc1ccc(S(=O)(=O)N(C)Cc2ccccc2)cc1 ?
M4 PAM: inactive; CHRM4 antagonist: inactive; OXTR agonist: inactive; V1R ag counter: inactive; CHRM4 agonist: inactive; OXTR potentiate: inactive

Results for CS(=O)(=O)N(CC(=O)NCCSCc1cccc(Cl)c1)c1ccc(F)cc1 ?
M4 PAM: inactive; CHRM4 antagonist: inactive; OXTR agonist: inactive; V1R ag counter: inactive; CHRM4 agonist: inactive; OXTR potentiate: inactive

How did C[C@H](CO)N1C[C@H](C)[C@@H](CN(C)Cc2ccc(Oc3ccccc3)cc2)Oc2c(NC(=O)C3CC3)cccc2C1=O do in these assays?
M4 PAM: inactive; CHRM4 antagonist: 38; OXTR agonist: inactive; V1R ag counter: inactive; CHRM4 agonist: inactive; OXTR potentiate: inactive

Results for CN(CC(=O)Nc1cccc(C#N)c1)Cc1ccc(Cl)cc1 ?
M4 PAM: inactive; CHRM4 antagonist: inactive; OXTR agonist: inactive; V1R ag counter: inactive; CHRM4 agonist: inactive; OXTR potentiate: inactive

How did CCOc1ccc(NCc2cccn2-c2nnc(N3CCC(C(=O)NCCCN4CC(C)CC(C)C4)CC3)s2)cc1 (stereo unspecified) do in these assays?
M4 PAM: inactive; CHRM4 antagonist: 34; OXTR agonist: inactive; V1R ag counter: inactive; CHRM4 agonist: inactive; OXTR potentiate: inactive

How did COc1cccc(NC(=O)CCC(=O)N2CC(C)Oc3ccc(C)cc32)c1 (stereo unspecified) do in these assays?
M4 PAM: inactive; CHRM4 antagonist: inactive; OXTR agonist: inactive; V1R ag counter: inactive; CHRM4 agonist: inactive; OXTR potentiate: inactive

What do the screens show for `O=c1[nH]c(C2CCN(S(=O)(=O)c3ccc4c(c3)OCCO4)CC2)nc2c1nnn2Cc1ccc(F)cc1`?
M4 PAM: inactive; CHRM4 antagonist: 47.9; OXTR agonist: inactive; V1R ag counter: inactive; CHRM4 agonist: inactive; OXTR potentiate: inactive

Results for COc1ccc(C(=O)n2cnc3ccccc32)cc1 ?
M4 PAM: 14; CHRM4 antagonist: inactive; OXTR agonist: inactive; V1R ag counter: inactive; CHRM4 agonist: inactive; OXTR potentiate: inactive

What do the screens show for `C/C=C(/C)C(=O)OC1CC(C)(C)C[C@H]2C3=CC[C@@H]4[C@@]5(C)CCC(O[C@@H]6O[C@@H](C(=O)O)[C@@H](O)C(O[C@@H]7OC[C@H](O)[C@@H](O)[C@@H]7O[C@@H]7OC(CO)C(O)[C@@H](O)[C@@H]7O)C6O[C@@H]6OC(CO)C(O)C(O)C6O)[C@@](C)(CO)[C@@H]5CC[C@]4(C)[C@]3(C)CC(O)[C@@]12CO` (stereo partly specified)?
M4 PAM: inactive; CHRM4 antagonist: inactive; OXTR agonist: 44.3; V1R ag counter: 22.4; CHRM4 agonist: 74.8; OXTR potentiate: inactive

Results for Cn1cccc1/C=N/n1c(-c2ccc(Cl)cc2)n[nH]c1=S ?
M4 PAM: inactive; CHRM4 antagonist: inactive; OXTR agonist: inactive; V1R ag counter: inactive; CHRM4 agonist: inactive; OXTR potentiate: inactive

How did CSc1ccccc1NC(=O)c1ccc(N2CCCC2=O)cc1 do in these assays?
M4 PAM: inactive; CHRM4 antagonist: inactive; OXTR agonist: inactive; V1R ag counter: inactive; CHRM4 agonist: inactive; OXTR potentiate: inactive

How did CCCCCc1c(-c2ccc(OC)cc2)ncn1CCc1ccccc1OC do in these assays?
M4 PAM: inactive; CHRM4 antagonist: 34; CHRM4 agonist: inactive

How did CCN(CC)CC(=O)NCC1(c2ccccc2)CCOCC1 do in these assays?
M4 PAM: inactive; CHRM4 antagonist: inactive; OXTR agonist: inactive; V1R ag counter: inactive; CHRM4 agonist: inactive; OXTR potentiate: inactive

Results for O=C(OCCCN1CCCC1)C1(c2ccccc2)CCCC1 ?
M4 PAM: inactive; CHRM4 antagonist: 63; OXTR agonist: inactive; V1R ag counter: inactive; CHRM4 agonist: inactive; OXTR potentiate: inactive

Results for CN1CCN(NC(=O)C2CC2)CC1 ?
M4 PAM: inactive; CHRM4 antagonist: 33; OXTR agonist: inactive; V1R ag counter: inactive; CHRM4 agonist: inactive; OXTR potentiate: inactive

How did COc1ccc(CNC(=O)c2cn(Cc3ccc(S(=O)(=O)N(C)C)cc3)c(=O)s2)cc1 do in these assays?
M4 PAM: inactive; CHRM4 antagonist: inactive; CHRM4 agonist: inactive

What do the screens show for `O=C(CCNS(=O)(=O)c1ccccc1)N1CCCCCC1`?
M4 PAM: 28.2; CHRM4 antagonist: inactive; OXTR agonist: inactive; V1R ag counter: inactive; CHRM4 agonist: inactive; OXTR potentiate: inactive

What do the screens show for `CN1CCN(C2=Cc3cc(Cl)ccc3Sc3cc(F)ccc32)CC1`?
M4 PAM: inactive; CHRM4 antagonist: 50; OXTR agonist: inactive; V1R ag counter: inactive; CHRM4 agonist: inactive; OXTR potentiate: inactive

Results for Cc1nn(CC(=O)N2CCc3ccccc32)c(C)c1S(=O)(=O)NC(C)(C)C ?
M4 PAM: 16; CHRM4 antagonist: inactive; OXTR agonist: inactive; V1R ag counter: inactive; CHRM4 agonist: inactive; OXTR potentiate: inactive

Results for C[C@H](CO)N1C[C@H](C)[C@H](CN(C)C(=O)Nc2cccc(C(F)(F)F)c2)OCc2cnnn2CCCC1=O ?
M4 PAM: inactive; CHRM4 antagonist: inactive; CHRM4 agonist: inactive

What do the screens show for `CCC[N+]1(CC#CCC(c2ccccc2)c2ccccc2)CCCCC1`?
M4 PAM: inactive; CHRM4 antagonist: 27; OXTR agonist: inactive; V1R ag counter: inactive; CHRM4 agonist: inactive; OXTR potentiate: inactive

How did CCN(CC)c1ccc(C=C2C(=O)OC(c3ccccc3)OC2=O)cc1 (stereo unspecified) do in these assays?
M4 PAM: inactive; CHRM4 antagonist: inactive; OXTR agonist: inactive; V1R ag counter: inactive; CHRM4 agonist: inactive; OXTR potentiate: inactive

Results for Brc1ccc(-c2c[n+]3c(n2-c2ccccc2)SCC3)cc1 ?
M4 PAM: inactive; CHRM4 antagonist: 53.5; OXTR agonist: inactive; V1R ag counter: inactive; CHRM4 agonist: inactive; OXTR potentiate: inactive

What do the screens show for `NC(=Nc1ccccc1)Nc1ccccc1`?
M4 PAM: inactive; CHRM4 antagonist: 60.2; OXTR agonist: inactive; V1R ag counter: inactive; CHRM4 agonist: 124.3; OXTR potentiate: inactive

What do the screens show for `COc1ccc(-c2c[n+]3c(n2-c2ccccc2)SCC3)cc1`?
M4 PAM: inactive; CHRM4 antagonist: inactive; OXTR agonist: inactive; V1R ag counter: inactive; CHRM4 agonist: inactive; OXTR potentiate: inactive
